High-throughput results deposited in PubChem by several laboratories.
Compounds with a hit are over-represented: about 3.8% of the library has one in this group of screens.
NPY-Y1 antag: NPY-Y1 receptor antagonists, primary screen, cell-based. inhibition, % at 3.6 µM. actives 1% (n = 200,000). Neuropeptide Y receptor type 1 (Homo sapiens), P25929. HEK293-CNG Y1 cells, membrane potential fluorescence; NPY at EC95, then isoproterenol;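 active = inhibition above the campaign mean inhibition of all tested compounds plus 3 SD, cut at about 20% in these data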;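 also: 0% = DMSO wells given NPY plus isoproterenol and 100% = isoproterenol alone without NPY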
Target sequence (P25929 whole entry, looked up): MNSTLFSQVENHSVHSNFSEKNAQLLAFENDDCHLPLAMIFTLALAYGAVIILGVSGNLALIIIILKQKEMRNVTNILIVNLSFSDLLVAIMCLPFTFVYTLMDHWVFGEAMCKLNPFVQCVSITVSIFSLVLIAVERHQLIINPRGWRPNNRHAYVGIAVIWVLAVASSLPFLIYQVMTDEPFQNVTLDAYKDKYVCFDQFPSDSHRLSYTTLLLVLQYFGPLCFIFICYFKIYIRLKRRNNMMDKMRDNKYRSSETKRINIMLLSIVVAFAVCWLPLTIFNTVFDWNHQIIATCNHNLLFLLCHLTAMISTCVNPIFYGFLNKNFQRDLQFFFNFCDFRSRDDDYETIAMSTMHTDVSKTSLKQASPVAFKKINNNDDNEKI
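Benchmarks – high control isoproterenol alone, low control NPY with isoproterenol · Material – HEK293 Y1/CNG channel cell line · Times – dye 3 h, compound 60 min room temperature, stimulation 45 min · Probe or stimulus – NPY (25 nM), isoproterenol (1 µM), Ro 20-1724 (25 µM) · Evaluation – % inhibition of NPY effect · Signal – fluorescence, membrane potential probe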
NPY Y2 blocker: NPY-Y2 receptor antagonists, primary screen, cell-based. Neuropeptide Y receptor type 2 (Homo sapiens), P49146. NPY-Y2 expressing cells, antagonist mode. inhibition, % at 2.7 µM. actives 0.99% (n = 140,000); in the data active = inhibition above about 17%;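 also: 0% = vehicle with agonist challenge and 100% = reference antagonist with challenge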
NPY-Y2 PAM-ag: NPY-Y2 potentiators or agonists, primary screen, cell-based; actives 0.45% (n = 220,000); cells expressing NPY-Y2, potentiator/agonist read-out; AID 1359, 2008; activation, % at 3.6 µM; in the data active = activation above about 27%;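 also: cells stimulated with NPY near EC25 plus isoproterenol at EC100; 0% = vehicle plus submaximal agonist and 100% = vehicle plus saturating agonist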
NPY1 pot ag: NPY-Y1 receptor potentiators or agonists, primary screen, cell-based. Neuropeptide Y receptor type 1 (Homo sapiens), P25929. NPY-Y1 expressing cells, potentiator/agonist activation. activation, % at 3.6 µM. actives 0.37% (n = 220,000); in the data active = activation above about 33%, passing the limit was not always enough;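 also: cells stimulated with NPY at EC10 then isoproterenol at EC100; 0% = low agonist plus stimulus and 100% = saturating agonist plus stimulus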
RAM inhibit: inhibitors of the yeast RAM network, primary screen, dse1pr::URA3 reporter, 5-FOA selection; actives 1.8% (n = 190,000); S. cerevisiae dse1pr::URA3 reporter, 5-FOA growth OD615, 2 d; analog-sensitive cbk1-as2 kinase mutant strain; inhibition, % at 50 µM;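 active = inhibition above a set limit, 3 SD over mean compound inhibition, cut at about 8.4% in these data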;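 also: 0% = DMSO-only wells with no growth and 100% = 10 µM 1-NA-PP1 full growth; inhibition rescues growth on 5-FOA so higher OD means more RAM inhibition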
INS promoter inh: inhibitors of insulin promoter-driven GFP, primary screen, imaging, TRM-6 cells, eGFP reporter, cell count; inhibition, % at 2 µM; actives 0.9% (n = 130,000); reporter expression induced with tamoxifen; AID 1273, 2008;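 active = inhibition above the mean plus 3 SD, with well images judged a real hit on visual review, cut at about 60% in these data, passing the limit was not always enough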
NPY-Y1 antag ct: NPY-Y1 receptor antagonists, selectivity check, counter-screen for NPY-Y2 antagonist project, cell-based; shares compounds with NPY Y2 blocker; cell-based NPY-Y1 antagonism counterscreen; inhibition, % at 3.6 µM; actives 19% (n = 710); AID 1256, 2008; in the data active = inhibition above about 20%;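 also: cells challenged with NPY then isoproterenol with cAMP sensed through a CNG channel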
NPY-Y2 ant conf: NPY-Y2 receptor antagonists, retest of hits, confirmation, HEK293-CNG cells, membrane potential fluorescence, triplicate | HEK293 NPY-Y2 CNG channel | actives 32% (n = 710) | shares compounds with NPY Y2 blocker | inhibition, % at 2.8 µM;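 active = mean inhibition of triplicate wells above the hit cutoff set in the primary screen, cut at about 17% in these data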;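 also: 0% = DMSO with NPY challenge and 100% = BIIE0246 high control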
Active calls of the source: *; i = inactive; . = not tested or not shown.

SMILES	NPY-Y1 antag	NPY Y2 blocker	NPY-Y2 PAM-ag	NPY1 pot ag	RAM inhibit	INS promoter inh	NPY-Y1 antag ct	NPY-Y2 ant conf
Cc1ccc(SCCNC(=O)/C=C/c2ccc(Cl)cc2)cc1	8.8	18.9*	-1.4	-22.9	1.6	47.2	29.1*	39.2*
CN(C)CCCn1c(SCC(=O)N2c3ccccc3Sc3ccccc32)nc2ccccc2c1=O	14.8	38.8*	-20.9	-71.0	0.5	.	42.5*	77.3*
O=C(CSc1nnc(NC(=O)c2ccco2)s1)Nc1ccc2c(c1)OCCO2	3.7	.	-1.3	0.4	4.5	-15.8	.	.
CCOc1ccc(C(CC(=O)O)NC(=O)c2sc3ccccc3c2Cl)cc1 (stereo not given)	17.5	19.2*	-22.8	-43.0	3.5	6.2	22.4*	28.1*
Cc1cnc(CN(C)Cc2nc(Cc3cccc(C(F)(F)F)c3)no2)[nH]1	2.2	.	-2.0	-0.7	-1.5	.	.	.
COc1cccc(NC(=O)c2ccc(NCCCN3CCC(C)CC3)c([N+](=O)[O-])c2)c1	0.4	.	14.5	17.7	-1.1	25.0	.	.
Cc1ccccc1-c1nc(CN2CCC(C(=O)NCCCN3CCCC3)CC2)c(C)o1	6.1	3.1	4.3	-22.9	-1.3	-50.0	.	.
Cc1nc(SC2CC(=O)N(c3ccccc3)C2=O)nc2c1CCCC2 (stereo not given)	18.8	21.0*	-30.6	-15.0	7.3	42.9	16.7	14.0
CCOC(=O)c1c(C)[nH]c(C(=O)COC(=O)C2(C)CC2(Cl)Cl)c1C (stereo not given)	0.3	1.3	-7.7	-14.6	3.4	-75.0	.	.
Cc1cc(Oc2ccc(-c3ccccc3)cc2)n2ncnc2n1	3.8	20.0*	-4.7	-0.7	-0.8	.	0.2	2.7
O=C(NC1CCCCCC1)c1c2c(nc3ccccc13)CCN(Cc1ccccc1)C2	10.0	55.8*	-5.6	5.8	1.3	-32.1	81.1*	67.0*
CC(C)CC(c1nnnn1Cc1ccco1)N1CCN(C2CCCC2)CC1 (stereo not given)	9.5	19.4*	-21.4	-26.8	-0.4	-25.8	7.4	3.9
CCN=C1S/C(=C\c2ccc(OC)c(OCC)c2)C(=O)N1CC	2.2	2.6	9.4	7.2	2.8	16.9	.	.
Cc1cc(NC(=O)CCOc2ccc(F)cc2)no1	.	.	-2.3	-12.3	.	.	.	.
Cc1cc(Cl)ccc1OCCCC(=O)N1CCCc2ccccc21	19.0	26.6*	-22.7	-16.5	2.8	-12.7	22.6*	39.7*
COc1cc(C2=Nc3ccc(Br)cc3C(c3ccccc3)N2CC(=O)NN)cc(OC)c1OC (stereo not given)	.	.	12.9	9.2	.	.	.	.
Cc1cccc(-c2noc(CN(C(=O)C(c3ccccc3)c3ccccc3)C(C)C)n2)c1	17.9	17.4*	-14.2	0.6	7.1	.	8.3	3.9
COc1ccc(-c2n[nH]c3c2C(c2ccc(OC)c(OC)c2)N(c2ccccc2)C3=O)cc1 (stereo not given)	12.9	27.4*	-15.8	-53.4	9.1*	69.4*	19.0	37.7*
O=C(Cn1cnc2ccccc2c1=O)Nc1cccc(-c2nnc3n2CCCCC3)c1	-2.6	3.9	16.6	5.9	2.2	33.3	.	.
CCc1nc2ccccc2c(C(=O)OCc2nnc(-c3ccccc3)o2)c1C	13.1	18.1*	-19.9	-57.5	3.6	.	26.2*	24.6*
CCc1ccc(N(C(C)=O)c2nc(CCl)cs2)cc1	6.0	.	4.8	15.5	0.8	.	.	.
O=C(CCn1cnnn1)Nc1ccccc1	-0.3	.	20.9	15.4	0.6	.	.	.
Cc1cccnc1NCC(O)COc1ccccc1 (stereo not given)	-2.6	-0.6	3.6	-13.4	1.9	34.2	.	.
Cc1ccc(OCCN2C(=O)S/C(=C\c3ccc(C)o3)C2=O)cc1	4.2	17.2*	-5.2	-2.8	7.9	-17.9	4.6	6.0
COc1ccccc1NC(=O)COC(=O)c1ccccc1OCC(=O)Nc1ccc(SC(F)F)cc1	-2.3	7.7	5.2	-23.6	2.8	.	.	.
SMILES	NPY-Y1 antag	NPY Y2 blocker	NPY-Y2 PAM-ag	NPY1 pot ag	RAM inhibit	INS promoter inh	NPY-Y1 antag ct	NPY-Y2 ant conf
O=C(CNc1ccc2c(c1)OCO2)N/N=C\c1ccccc1Cl	10.3	40.4*	-8.9	-42.0	1.1	14.3	4.4	8.8
CCn1c(C(C)NC(=O)c2cccs2)n[nH]c1=S (stereo not given)	1.0	22.4*	-1.5	4.9	0.1	-63.3	0.8	-0.1
CC(=O)NC1(c2ccccc2)CCN(c2nc(C)cc(C)n2)CC1	14.9	48.7*	-10.2	-19.8	-0.3	-9.4	35.1*	34.6*
Cc1cc(C)c(NC(=O)COC(=O)CSc2ccc(Br)cc2C)c(C)c1	6.2	17.6*	1.0	2.5	8.2	-42.9	5.7	6.8
COc1ccc(C(=O)NNC(=O)CSc2nnc(-c3cccnc3)o2)cc1	2.4	.	-3.6	5.6	2.7	.	.	.
CC(C)c1ccccc1NC(=O)COC(=O)c1c2c(nc3ccccc13)CCN(Cc1ccccc1)C2	18.3	18.7*	-6.3	-18.0	0.4	10.0	17.0	9.2
CCOC(=O)C(C(C)=O)C(c1ccc(OCCC(C)C)cc1)C(C(C)=O)C(=O)OCC (stereo not given)	18.4	22.3*	-2.6	-22.3	3.4	52.9	13.5	7.2
Cc1nnc(NC(=O)CSc2nnc(Cc3ccccc3)n2-c2ccccc2)s1	1.2	2.6	-11.0	-2.3	3.6	i	.	.
CSc1ccc(/C=C/C(=O)OCC(=O)N(C)CCC#N)cc1	1.3	.	-20.0	-12.9	-0.6	.	.	.
CCN(CC)CCCN1C(=O)c2oc3ccccc3c(=O)c2C1c1cccc(OC)c1OC (stereo not given)	-2.2	19.4*	-3.0	-7.2	1.7	14.3	-0.1	2.8
Clc1ccc(CSc2nnc(-c3ccc4c(c3)OCO4)o2)cc1	8.9	22.4*	3.2	-20.6	6.1	-25.0	26.9*	29.7*
O=C(c1cc2sccc2n1Cc1ccccc1)N1CCc2ccccc21	16.5	19.8*	-25.4	0.4	4.5	0.0	10.0	12.4
CN1CCN(CC(O)COc2ccc(C34CC5CC(CC(C5)C3)C4)cc2)CC1 (stereo not given)	8.8	.	-20.1	-32.5	-0.4	.	.	.
CCOC(=O)c1sc(NC(=O)CCCn2nc([N+](=O)[O-])c(Cl)c2C)c(C(=O)OCC)c1C	-1.1	1.3	-2.7	-8.6	5.9	-50.0	.	.
NC(=O)C1CCN(C2CC(=O)NC2=O)CC1 (stereo not given)	6.6	.	-0.6	11.0	0.7	-9.1	.	.
